Laboratory results published in ChEMBL document CHEMBL1153373, “Effect of ring size on conformation and biological activity of cyclic cationic antimicrobial peptides” (J Med Chem, 2009).
Converted amounts (≈) assume the structure as drawn. Square brackets hold non-standard residues; d marks the D form. Peptide text beside a SMILES is read from it. Orn = NCCC[C@H](N)C(=O)O

Experiments:
Candida albicans = experiment: Antimicrobial activity against Candida albicans after 24 hrs by standard microtiter dilution method; format: functional
Summary of the method: (§1)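 Fungal MICs were determined by standard microtitre dilution, taken as the lowest peptide concentration inhibiting growth after 24 h incubation at 37 °C.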

Cryptococcus neoformans = experiment: Antimicrobial activity against Cryptococcus neoformans after 24 hrs by standard microtiter dilution method; format: functional; summary of the method: as §1
Pseudomonas aeruginosa = experiment: Antimicrobial activity against Pseudomonas aeruginosa after 24 hrs by standard microtiter dilution method; format: functional
[1] = test system: Acinetobacter calcoaceticus; experiment: Antimicrobial activity against Acinetobacter calcoaceticus after 24 hrs by standard microtiter dilution method; format: functional
Klebsiella pneumoniae = experiment: Antimicrobial activity against Klebsiella pneumoniae after 24 hrs by standard microtiter dilution method; format: functional
[2] = Therapeutic index, ratio of hemolytic activity in human RBC to MIC for Candida albicans; settings: human red blood cells (RBC), read-out: TI
Serratia marcescens = experiment: Antimicrobial activity against Serratia marcescens after 24 hrs by standard microtiter dilution method; format: functional
Streptococcus pyogenes = experiment: Antimicrobial activity against Streptococcus pyogenes after 24 hrs by standard microtiter dilution method; format: functional
[3] = Therapeutic index, ratio of hemolytic activity in human RBC to MIC for Pseudomonas aeruginosa; settings: human red blood cells (RBC), read-out: TI
Staphylococcus aureus = experiment: Antimicrobial activity against Staphylococcus aureus after 24 hrs by standard microtiter dilution method; format: functional
[4] = Therapeutic index, ratio of hemolytic activity in human RBC to MIC for Stenotrophomonas maltophilia; settings: human red blood cells (RBC), read-out: TI
[5] = Toxicity in human RBC assessed as fold reduction in hemolytic activity at 100 ug/ml after 24 hrs relative to control; format: cell-based; settings: erythrocyte
Streptococcus pneumoniae = experiment: Antimicrobial activity against Streptococcus pneumoniae after 24 hrs by standard microtiter dilution method; format: functional
Enterococcus faecalis = experiment: Antimicrobial activity against Enterococcus faecalis after 24 hrs by standard microtiter dilution method; format: functional
[6] = test system: Stenotrophomonas maltophilia; experiment: Antimicrobial activity against Stenotrophomonas maltophilia after 24 hrs by standard microtiter dilution method; format: functional
[7] = Therapeutic index, ratio of hemolytic activity in human RBC to MIC for Streptococcus mitis; settings: human red blood cells (RBC), read-out: TI
[8] = Therapeutic index, ratio of hemolytic activity in human RBC to MIC for Streptococcus pneumoniae; settings: human red blood cells (RBC), read-out: TI
[9] = test system: Staphylococcus epidermidis; experiment: Antimicrobial activity against Staphylococcus epidermidis after 24 hrs by standard microtiter dilution method; format: functional
[10] = Therapeutic index, ratio of hemolytic activity in human RBC to MIC for Corynebacterium jeikeium; settings: human red blood cells (RBC), read-out: TI
Streptococcus mitis = experiment: Antimicrobial activity against Streptococcus mitis after 24 hrs by standard microtiter dilution method; format: functional
[11] = Therapeutic index, ratio of hemolytic activity in human RBC to MIC for Cryptococcus neoformans; settings: human red blood cells (RBC), read-out: TI
[12] = Therapeutic index, ratio of hemolytic activity in human RBC to MIC for Enterobacter cloacae; settings: human red blood cells (RBC), read-out: TI
[13] = Therapeutic index, ratio of hemolytic activity in human RBC to MIC for Serratia marcescens; settings: human red blood cells (RBC), read-out: TI
[14] = Therapeutic index, ratio of hemolytic activity in human RBC to MIC for Staphylococcus aureus; settings: human red blood cells (RBC), read-out: TI
Enterobacter cloacae = experiment: Antimicrobial activity against Enterobacter cloacae after 24 hrs by standard microtiter dilution method; format: functional
[15] = Therapeutic index, ratio of hemolytic activity in human RBC to MIC for Enterococcus faecalis; settings: human red blood cells (RBC), read-out: TI
Corynebacterium jeikeium = experiment: Antimicrobial activity against Corynebacterium jeikeium after 24 hrs by standard microtiter dilution method; format: functional
[16] = Toxicity in human RBC assessed as hemolytic activity at 100 ug/ml after 24 hrs relative to control; format: cell-based, Erythrocyte; settings: human red blood cells (RBC), read-out: Activity
Summary of the method: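 Human erythrocytes in saline were exposed to peptide at 100 µg/mL for 24 h at 37 °C. Result is expressed as percent hemolysis.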

[17] = Therapeutic index, ratio of hemolytic activity in human RBC to MIC for Acinetobacter calcoaceticus; settings: human red blood cells (RBC), read-out: TI
[18] = Therapeutic index, ratio of hemolytic activity in human RBC to MIC for Staphylococcus epidermidis; settings: human red blood cells (RBC), read-out: TI
[19] = Therapeutic index, ratio of hemolytic activity in human RBC to MIC for Streptococcus pyogenes; settings: human red blood cells (RBC), read-out: TI
[20] = Therapeutic index, ratio of hemolytic activity in human RBC to MIC for Escherichia coli; settings: human red blood cells (RBC), read-out: TI
[21] = Therapeutic index, ratio of hemolytic activity in human RBC to MIC for Klebsiella pneumoniae; settings: human red blood cells (RBC), read-out: TI
Escherichia coli = experiment: Antimicrobial activity against Escherichia coli after 24 hrs by standard microtiter dilution method; format: functional

| MIC (Cryptococcus neoformans) [µg/mL] | MIC (Klebsiella pneumoniae) [µg/mL] | SMILES | MIC (Candida albicans) [µg/mL] | MIC (Pseudomonas aeruginosa) [µg/mL] | MIC [1] [µg/mL] | selectivity ratio [2] | MIC (Serratia marcescens) [µg/mL] | MIC (Streptococcus pyogenes) [µg/mL] | selectivity ratio [3] | MIC (Staphylococcus aureus) [µg/mL] | selectivity ratio [4] | Activity [5] | MIC (Streptococcus pneumoniae) [µg/mL] | MIC (Enterococcus faecalis) [µg/mL] | MIC [6] [µg/mL] | selectivity ratio [7] | selectivity ratio [8] | MIC [9] [µg/mL] | selectivity ratio [10] | MIC (Streptococcus mitis) [µg/mL] | further results |
| --- | --- | --- | --- | --- | --- | --- | --- | --- | --- | --- | --- | --- | --- | --- | --- | --- | --- | --- | --- | --- | --- |
| 2 (≈ 1.2 µM) | 128 (≈ 76.6 µM) | CC(C)C[C@@H]1NC(=O)[C@H](CCCCN)NC(=O)[C@H](C(C)C)NC(=O)[C@@H]2CCCN2C(=O)[C@@H](Cc2ccc(O)cc2)NC(=O)[C@H](CC(C)C)NC(=O)[C@H](CCCCN)NC(=O)[C@H](C(C)C)NC(=O)[C@H](CCCCN)NC(=O)[C@H](CC(C)C)NC(=O)[C@@H]2CCCN2C(=O)[C@@H](Cc2ccc(O)cc2)NC(=O)[C@H](C(C)C)NC(=O)[C@H](CCCCN)NC1=O (cyclo(KLKV[dY]PLKVKL[dY]PV)) | 64 (≈ 38.3 µM) | 64 (≈ 38.3 µM) | 16 (≈ 9.58 µM) | 2 | 256 (≈ 153 µM) | 1 (≈ 0.599 µM) | 2 | 32 (≈ 19.2 µM) | 2 | 1 | – | – | – | – | – | – | – | – | – |
| 1 (≈ 0.832 µM) | 32 (≈ 26.6 µM) | CC(C)C[C@@H]1NC(=O)[C@H](CCCCN)NC(=O)[C@H](C(C)C)NC(=O)[C@@H]2CCCN2C(=O)[C@@H](Cc2ccc(O)cc2)NC(=O)[C@H](CC(C)C)NC(=O)[C@H](CCCCN)NC(=O)[C@H](C(C)C)NC(=O)[C@@H]2CCCN2C(=O)[C@@H](Cc2ccc(O)cc2)NC1=O (cyclo(KL[dY]PVKL[dY]PV)) | – | – | – | – | – | – | 1 | – | – | 1 | 1 (≈ 0.832 µM) | 2 (≈ 1.66 µM) | 16 (≈ 13.3 µM) | 100 | 100 | 2 (≈ 1.66 µM) | 100 | 1 (≈ 0.832 µM) | selectivity ratio [11]: 100 |
| – | – | CC(C)C[C@@H]1NC(=O)[C@H](CCCCN)NC(=O)[C@H](C(C)C)NC(=O)[C@@H]2CCCN2C(=O)[C@@H](Cc2ccc(O)cc2)NC(=O)[C@H](CC(C)C)NC(=O)[C@H](CCCCN)NC(=O)[C@H](C(C)C)NC(=O)[C@H](CCCCN)NC(=O)[C@H](CC(C)C)NC(=O)[C@@H]2CCCN2C(=O)[C@@H](Cc2ccc(O)cc2)NC(=O)[C@H](CCCCN)NC1=O (cyclo(VKLK[dY]PLKVKL[dY]P)) | – | – | – | – | – | – | – | – | – | – | – | – | – | – | – | – | – | – | selectivity ratio [12]: 4; selectivity ratio [13]: 2 |

| SMILES | MIC (Cryptococcus neoformans) [µg/mL] | MIC (Klebsiella pneumoniae) [µg/mL] | MIC (Candida albicans) [µg/mL] | MIC (Pseudomonas aeruginosa) [µg/mL] | MIC [1] [µg/mL] | selectivity ratio [2] | MIC (Serratia marcescens) [µg/mL] | MIC (Streptococcus pyogenes) [µg/mL] | selectivity ratio [3] | MIC (Staphylococcus aureus) [µg/mL] | selectivity ratio [4] | Activity [5] | MIC (Streptococcus pneumoniae) [µg/mL] | MIC (Enterococcus faecalis) [µg/mL] | MIC [6] [µg/mL] | selectivity ratio [7] | selectivity ratio [8] | MIC [9] [µg/mL] | selectivity ratio [10] | MIC (Streptococcus mitis) [µg/mL] | further results |
| --- | --- | --- | --- | --- | --- | --- | --- | --- | --- | --- | --- | --- | --- | --- | --- | --- | --- | --- | --- | --- | --- |
| CC(C)C[C@@H]1NC(=O)[C@H](CCCN)NC(=O)[C@H](C(C)C)NC(=O)[C@@H]2CCCN2C(=O)[C@@H](Cc2ccccc2)NC(=O)[C@H](CC(C)C)NC(=O)[C@H](CCCN)NC(=O)[C@H](C(C)C)NC(=O)[C@@H]2CCCN2C(=O)[C@@H](Cc2ccccc2)NC1=O [GRAMICIDIN S] (cyclo(L[dF]PV[Orn]L[dF]PV[Orn])) | 1 (≈ 0.876 µM) | 16 (≈ 14 µM) | 8 (≈ 7.01 µM) | 32 (≈ 28 µM) | 8 (≈ 7.01 µM) | 12 | 256 (≈ 224 µM) | 0.5 (≈ 0.438 µM) | 3 | 2 (≈ 1.75 µM) | 12 | 1 | 1 (≈ 0.876 µM) | 2 (≈ 1.75 µM) | 8 (≈ 7.01 µM) | 200 | 100 | 2 (≈ 1.75 µM) | 25 | 0.5 (≈ 0.438 µM) | selectivity ratio [12]: 3; selectivity ratio [13]: 0.3; selectivity ratio [14]: 50; MIC (Enterobacter cloacae): 32 µg/mL (≈ 28 µM); selectivity ratio [15]: 50; MIC (Corynebacterium jeikeium): 4 µg/mL (≈ 3.5 µM); hemolysis at 24 h, 100 ug/ml [16]: 100%; selectivity ratio [17]: 12; selectivity ratio [18]: 50; selectivity ratio [19]: 200; selectivity ratio [20]: 6; selectivity ratio [21]: 6; MIC (Escherichia coli): 16 µg/mL (≈ 14 µM); selectivity ratio [11]: 100 |
